# In PubChem BioAssay AID1665 (Sanford-Burnham Center for Chemical Genomics, 2009):
# About 590 (0.31%) of roughly 190,000 compounds were called active. The sample holds actives, similar compounds and a random draw of the others, so the mix is not that of the screen.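 Rule for the calls: active = nuclear translocation activity above 50% at 5 µM, with a well cell count of 50 or more; inconclusive = wells under 50 cells across six images, flagged as toxic; inactive = the rest.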
# Test: beta-catenin nuclear localization change in HeLa – imaging, HeLa cells, immunofluorescence, high-content, primary screen (AID 1665);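 for nuclear translocation activity: per-cell ratio of nuclear to cytoplasmic median beta-catenin stain intensity; plate controls were DMSO negative control for no effect and GSK-3 inhibitor IX positive control for full effect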
# Conditions: at 5 µM; cell count: HeLa beta-catenin nuclear translocation, measured here: cell count, cytotoxicity flag; nuclear translocation activity: stronger effect = higher value
# Summary of the method: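 Signal – beta-catenin immunofluorescence imaging with DAPI · Test system – human HeLa cell line · Dosing – 5 µM primary single dose, 0.1% DMSO, 0.02–20 µM confirmation series · Measure – % activation, nuclear-to-cytoplasmic median beta-catenin signal ratio per cell · Incubation – 24 h compound exposure at 37°C, 5% CO2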
Compound,cell count,nuclear translocation activity
C=CCSC(CC)(CC)C(N)=O,1320 cells,0.1% (inactive)
CCOc1cccc(C(=O)Nc2cccnc2)c1,1110 cells,-2.1% (inactive)
CC1=NNC(=O)C1CCC(=O)N/N=C(\C)c1ccc(Cl)cc1 (stereo unspecified),1240 cells,0.6% (inactive)
Cc1cc(C(=O)OCC(=O)NCc2ccco2)c(C)n1-c1ccccc1,337 cells,94.1% (active)
Nc1ccc2nn(-c3ccc(Cl)cc3)nc2c1,1360 cells,1% (inactive)
COC(=O)c1ccccc1N=Nc1c(C)[nH][nH]c1=O,1310 cells,-1.6% (inactive)
Cc1noc(C)c1C(=O)OCC(=O)N1CCN(S(=O)(=O)c2ccc3ccccc3c2)CC1,1300 cells,0.1% (inactive)
C/C(=N\NC(=O)c1cccnc1)c1ccc(-c2ccccc2)cc1,1160 cells,-0.7% (inactive)
CC[C@]1(O)C[C@@H]2CN(CCc3c([nH]c4ccccc34)[C@@](C(=O)OC)(c3cc4c(cc3OC)N(C)[C@H]3[C@@](O)(C(=O)OC)[C@H](OC(C)=O)[C@]5(CC)C=CCN6CC[C@]43[C@@H]65)C2)C1,560 cells,-2% (inactive)
C/C(=N/NC(=O)CN1CCN(S(=O)(=O)c2ccc(Br)cc2)CC1)c1ccncc1,1320 cells,-0.5% (inactive)
O=C(O)C(NS(=O)(=O)c1cccc2nsnc12)c1ccccc1 (stereo unspecified),1330 cells,-1% (inactive)
O=C(Nc1cccnc1Oc1ncnc2cc(Cl)ccc12)c1ccc(F)cc1,1330 cells,-0.5% (inactive)
Nc1c(N(CCO)C(=O)C2CCCCC2)c(=O)[nH]c(=O)n1Cc1ccccc1,1350 cells,0.2% (inactive)
CC(/C=C/C1(O)C(C)CC(=O)CC1(C)C)OC1OC(CO)C(O)C(O)C1O (stereo unspecified),1080 cells,-3% (inactive)
CCCC(=O)Nc1ccc2c(c1)nc(CCNC(=O)c1ccco1)n2C,1400 cells,-1.3% (inactive)
Cc1c(C(=O)N/N=C/c2ccccc2)[nH]c2c([N+](=O)[O-])cccc12,474 cells,69.8% (active)
COc1ccc(-c2nn(C)c(=O)c3ccccc23)cc1CNC(=O)C1CCCCC1,1350 cells,0.1% (inactive)
COc1cc2c(cc1OC)C(/C=C/c1ccco1)=NCC2,1310 cells,2% (inactive)
COc1cc(NC(=O)c2ccc(CNc3c(N4CCCC4)c(=O)c3=O)cc2)cc(OC)c1OC,1340 cells,-0.2% (inactive)
Cc1cc(-c2n[nH]c(=S)n2/N=C/c2ccco2)n[nH]1,1280 cells,-0.9% (inactive)
Brc1ccc(-c2nn[nH]n2)cc1,1320 cells,0.9% (inactive)
CCN(CC)c1ccc(/C=N/NC(=O)c2cnccn2)c(O)c1,1050 cells,12.5% (inactive)
Cc1ccc(S(=O)(=O)N(C)CC(=O)OCC(=O)Nc2ccccc2)cc1,1320 cells,-1.1% (inactive)
O=[N+]([O-])c1cccc2ncccc12,1340 cells,-0.4% (inactive)
O=C(NCc1ccco1)C1CCCN1S(=O)(=O)c1ccccc1C(F)(F)F (stereo unspecified),1300 cells,-0.6% (inactive)
NC(=O)N/N=C\c1cccs1,1280 cells,0.1% (inactive)
COC(=O)c1cc(N2CCNCC2)nc2ccccc12,1220 cells,1.7% (inactive)

Compound,cell count,nuclear translocation activity
Cc1ccc(/C=N/NC(=O)CSc2ccccn2)o1,1300 cells,0.7% (inactive)
COC(=O)c1cc(NC(=O)c2ccco2)ccc1N1CCOCC1,1200 cells,-0.7% (inactive)
CC(C)(C)NC(=O)/C(=C/c1cccnc1)NC(=O)c1ccco1,1310 cells,-0.7% (inactive)
Cc1ccc2[nH]c(=O)c(CC=C(Cl)Cl)c(C)c2c1,484 cells,-1.1% (inactive)
COc1ccc(C(CC(=O)N2CCN(c3ccccc3)CC2)c2c(O)cc(OC)cc2OC)cc1 (stereo unspecified),1050 cells,0.9% (inactive)
CN(c1ccccc1)S(=O)(=O)c1ccc(Cl)c(C(=O)OCC(=O)NCc2ccco2)c1,1260 cells,-0.2% (inactive)
COc1cc(/C=C(\C#N)c2nc3c(s2)CC(C)CC3)ccc1O (stereo unspecified),1440 cells,2.5% (inactive)
CSc1ccc(NC(=O)/C=C/C(=O)O)cc1,1010 cells,2.1% (inactive)
CCOC(=O)c1c(NC(=O)NC(C)(C)C)sc2c1CCN(C)C2,1280 cells,0.5% (inactive)
CSc1ccc(/C=N\NC(=O)COc2ccc(Cl)cc2Br)cc1,812 cells,-1.4% (inactive)
COc1ccc(C(=O)n2nc(-c3ccc(C)cc3)nc2N)cc1OC,579 cells,100% (active)
CC(=O)NNC(=O)c1csc(Cc2c(Cl)sc3ccc(Cl)cc23)n1,1250 cells,-0.8% (inactive)
COc1ccc(CNC(=O)C(Cc2ccccc2)n2cccc2)cc1 (stereo unspecified),1270 cells,-0.6% (inactive)
CC(C)Cc1ccc(C(C)C(=N)N)cc1 (stereo unspecified),1310 cells,1.1% (inactive)
Cc1ccc(C(=O)NNC(=O)c2cc3cc4ccccc4nc3s2)cc1,719 cells,80.3% (active)
Cc1cc(C)n(-c2nc(C(F)(F)F)nc3ccccc23)n1,998 cells,0% (inactive)
Cc1ccc(-c2nc3ccccc3[nH]c2=O)cc1,1310 cells,2.5% (inactive)
O=C(NC(=O)N1CCSCC1)c1c(Cl)cccc1Cl,1280 cells,0.2% (inactive)
O=C(CSc1nnc(SCc2ccc(F)cc2)s1)Nc1ccc(C(=O)O)cc1,1300 cells,-1% (inactive)
O=C(Nc1cccnc1)c1cc([N+](=O)[O-])ccc1Cl,1370 cells,-0.7% (inactive)
Cc1cc(Nc2ccc(Cl)cc2)nc(N2CCOCC2)n1,1280 cells,-0.7% (inactive)
CCN1CCN(c2nc(Nc3cccc(F)c3)nc(N)c2[N+](=O)[O-])CC1,1210 cells,-1.4% (inactive)
Cc1cc(C(=O)N/N=C/c2ccccc2[N+](=O)[O-])c(C)o1,1070 cells,-0.2% (inactive)
Cc1nn2c(NCCN(C)C)c3c(nc2c1-c1ccccc1)CCC3,1430 cells,0.3% (inactive)
Cc1cc(=O)oc2cc(OCCC[n+]3ccccc3)ccc12,1370 cells,-1% (inactive)
COc1ccc(C)c(Cn2c(-c3nonc3N)nc3ccccc32)c1,720 cells,101% (active)
